The record followed here is article PMC8209782 (Bioorganic & medicinal chemistry, 2020).

One assay concerns the target T1, HNE (Homo sapiens, UniProt P08246).
T1 sequence (P08246 30-267): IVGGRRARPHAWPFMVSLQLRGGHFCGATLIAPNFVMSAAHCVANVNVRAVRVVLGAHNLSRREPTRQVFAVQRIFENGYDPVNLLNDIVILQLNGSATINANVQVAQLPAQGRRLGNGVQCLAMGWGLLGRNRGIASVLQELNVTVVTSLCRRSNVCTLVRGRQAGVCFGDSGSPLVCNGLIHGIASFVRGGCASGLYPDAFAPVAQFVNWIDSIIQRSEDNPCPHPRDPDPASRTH
Put plainly: In vitro HNE enzyme assay with pNa substrate. It counts as biochemical.

The test system of the next assay is other kallikreins. The experiment in a line: Protease panel assay. It counts as biochemical, human. Particulars: up to 10 μM. The method, boiled down: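 Human kallikreins in a 23-protease panel run by a contract lab, with enzyme conditions tabulated in the supplement. […] Fluorogenic AMC peptide substrates; fluorescence increase followed as a time course. The initial linear slope (signal/min) was used to derive IC50.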

For the molecule `C/C=C1\NC(=O)[C@@H](NC(=O)[C@@H](NC(=O)[C@H](C)NC(=O)C/C(C)=C/Cl)[C@@H](C)CC)[C@@H](C)OC(=O)[C@H](C(C)C)NC(=O)[C@H](Cc2ccc(O)cc2)N(C)C(=O)[C@H](Cc2ccccc2)N2C(=O)[C@H](CC[C@H]2O)NC1=O` [Tutuilamide A], on HNE, the “fold less active than lyngbyastatin 7 against HNE” value is reported as 1.5 fold. Also, the “effect on other kallikreins (selectivity profiling)” value in the assay on other kallikreins was “without affecting”.
